Active and inactive are the calls of the source. The rule behind the calls is not given here.
Key:
Trypanosoma cruzi [1] = assay: Antitrypanosomal activity against Trypanosoma cruzi Queretaro epimastigotes assessed as reduction in parasite viability incubated for 24 hrs by Neubauer hematocytometery; assay type: functional
Procedure, shortened: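 T. cruzi Queretaro-strain epimastigotes were exposed to the compounds and parasite growth was measured. IC50 was taken as the concentration that inhibits parasite growth by 50%.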

Trypanosoma cruzi [2] = assay: Induction of changes in cellular redox balance in Trypanosoma cruzi Queretaro epimastigotes assessed as increase in GSH level incubated for 24 hrs by HPLC and UV-Vis spectrophotometry; assay type: functional
Trypanosoma cruzi [3] = assay: Induction of changes in cellular redox balance in Trypanosoma cruzi Queretaro epimastigotes assessed as increase in T(SH)2 level at 5 to 20 uM incubated for 24 hrs by HPLC and UV-Vis spectrophotometry; assay type: functional
Trypanosoma cruzi [4] = assay: Induction of changes in cellular redox balance in Trypanosoma cruzi Queretaro epimastigotes assessed as increase in cysteine level incubated for 24 hrs by HPLC and UV-Vis spectrophotometry; assay type: functional
[5] = Cytotoxicity against mouse J774 cells incubated for 24 hrs by resazurin dye based fluorescence assay; assay type: cell-based
Procedure, shortened: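 J774 mouse macrophage cell line was exposed to the compounds, and cytotoxicity was read as resazurin reduction using a previously described method with modifications. The read-out gave CC50.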

[6] = Selectivity index, ratio of CC50 for cytotoxicity against mouse J774 cells to IC50 for antitrypanosomal activity against Trypanosoma cruzi Queretaro epimastigotes; assay type: toxicity, cell-based; settings: read-out: Ratio CC50/IC50
Procedure, shortened: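 Selectivity index was calculated as CC50 in J774 mouse macrophages (resazurin reduction) divided by IC50 for growth inhibition of Queretaro-strain epimastigotes.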

## COc1ccc(/C=N/NC(=O)c2ccc3[nH]c(C)nc3c2)cc1OC
Trypanosoma cruzi [1]
  IC50: > 500 µM

## COc1cc(/C=N/NC(=O)c2ccc3[nH]c(C)nc3c2)ccc1O
Trypanosoma cruzi [2]
  Activity: Dose-dependent effect
Trypanosoma cruzi [3]
  Activity: inactive
Trypanosoma cruzi [1]
  IC50: 3 µM
Trypanosoma cruzi [4]
  Activity: Dose-dependent effect
[5]
  CC50 at 24 h: 161 µM
[6]
  selectivity ratio: 53.5

## Cc1nc2cc(C(=O)N/N=C/c3ccc(O)cc3)ccc2[nH]1
Trypanosoma cruzi [1]
  IC50: > 500 µM

## Cc1nc2cc(C(=O)N/N=C/c3ccc(O)c(O)c3)ccc2[nH]1
Trypanosoma cruzi [1]
  IC50: 380 µM

## Cc1nc2cc(C(=O)N/N=C/c3ccc4c(c3)OCCO4)ccc2[nH]1
Trypanosoma cruzi [1]
  IC50: > 500 µM

## Cc1nc2cc(C(=O)N/N=C/c3ccccc3)ccc2[nH]1
Trypanosoma cruzi [1]
  IC50: 280 µM

## Cc1nc2cc(C(=O)O)ccc2[nH]1
Trypanosoma cruzi [1]
  IC50: 226 µM
[5]
  CC50 at 24 h: 264 µM
[6]
  selectivity ratio: 1.2

## Cc1nc2cc(C(=O)N/N=C/c3cc(O)ccc3O)ccc2[nH]1
Trypanosoma cruzi [1]
  IC50: > 500 µM

## COc1ccc(/C=N/NC(=O)c2ccc3[nH]c(C)nc3c2)cc1
Trypanosoma cruzi [1]
  IC50: 320 µM

## Cc1nc2cc(C(=O)N/N=C/c3ccc([N+](=O)[O-])o3)ccc2[nH]1
Trypanosoma cruzi [1]
  IC50: 434 µM

## COc1cc(/C=C/C=N/NC(=O)c2ccc3[nH]c(C)nc3c2)ccc1O
Trypanosoma cruzi [2]
  Activity: Dose-dependent effect
Trypanosoma cruzi [3]
  Activity: Active
Trypanosoma cruzi [1]
  IC50: 8 µM
Trypanosoma cruzi [4]
  Activity: Dose-dependent effect
[5]
  CC50 at 24 h: 161 µM
[6]
  selectivity ratio: 20.1

## COc1cc(/C=N/NC(=O)c2ccc3[nH]c(C)nc3c2)cc(OC)c1OC
Trypanosoma cruzi [1]
  IC50: > 500 µM

## CC1CS(=O)(=O)CCN1/N=C/c1ccc([N+](=O)[O-])o1 (stereo not given) [NIFURTIMOX]
[6]
  selectivity ratio: 36.5

## COc1ccc(/C=N/NC(=O)c2ccc3[nH]c(C)nc3c2)c(OC)c1OC
Trypanosoma cruzi [1]
  IC50: > 500 µM

## O=C(Cn1ccnc1[N+](=O)[O-])NCc1ccccc1 [BENZNIDAZOLE]
Trypanosoma cruzi [1]
  IC50: 7.5 µM

## Cc1nc2cc(C(=O)NN)ccc2[nH]1
Trypanosoma cruzi [1]
  IC50: 393 µM
[5]
  CC50 at 24 h: 233 µM
[6]
  selectivity ratio: 0.6
